Calpain2 inh = inhibitors of pig calpain II; 220,000 tested, 0.37% active; AID 1236; purified calpain II, fluorogenic peptide substrate, 30 min; inhibition, % at 16 µM;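 active means inhibition above about 50%, limit read from the data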
FXIIa inh = blocks human coagulation factor XIIa protease activity | P00748 | purified FXIIa, Boc-QGR-AMC fluorogenic substrate, 2 h | inhibition, % at 5 µM | 220,000 tested, 0.3% active; in the data active means inhibition above about 40%
FXIa inh = factor XIa (human) inhibition; AID 798; P03951; 220,000 tested, 0.14% active; inhibition, % at 5 µM; purified FXIa, Boc-Glu-Ala-Arg-AMC fluorogenic substrate;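 active means inhibition of at least 40%; inactive means inhibition below 40%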;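 further: fluorescence of freed AMC excited at 355 nm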
Target sequence (P03951 19-387 limits assumed): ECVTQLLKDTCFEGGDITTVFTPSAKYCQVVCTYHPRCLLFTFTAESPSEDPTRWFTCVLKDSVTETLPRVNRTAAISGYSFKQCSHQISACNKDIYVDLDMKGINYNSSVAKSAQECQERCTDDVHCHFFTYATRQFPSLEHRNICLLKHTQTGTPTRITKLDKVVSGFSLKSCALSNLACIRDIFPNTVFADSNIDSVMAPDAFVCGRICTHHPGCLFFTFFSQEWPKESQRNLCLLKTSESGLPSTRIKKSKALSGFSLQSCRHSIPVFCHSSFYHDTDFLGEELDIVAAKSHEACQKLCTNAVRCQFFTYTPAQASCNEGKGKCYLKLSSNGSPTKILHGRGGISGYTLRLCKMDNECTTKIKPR
Target sequence (P03951 388-625 limits assumed): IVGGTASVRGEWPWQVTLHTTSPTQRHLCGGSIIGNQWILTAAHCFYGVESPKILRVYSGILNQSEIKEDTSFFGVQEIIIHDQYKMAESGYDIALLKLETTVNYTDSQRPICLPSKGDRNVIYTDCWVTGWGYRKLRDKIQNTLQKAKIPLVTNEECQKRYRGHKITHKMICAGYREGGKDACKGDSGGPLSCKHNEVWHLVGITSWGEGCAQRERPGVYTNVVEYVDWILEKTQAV
Furin inh = human furin inhibition. P09958. purified furin, fluorogenic substrate cleavage. inhibition, % at 20 µM or 30 µM. 220,000 tested, 0.061% active; in the data active means inhibition above about 25%
Thrombin inh = thrombin (human) inhibition | alpha-thrombin, Boc-VPR-AMC fluorogenic substrate cleavage | inhibition, % at 5 µM | 220,000 tested, 0.26% active;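 active means inhibition at or above 40%; inactive means inhibition below 40%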
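Material: human alpha-thrombin protein. Incubation: reaction at ambient temperature. Technique: fluorescence of released AMC, ex 355 nm, em 460 nm. Control set: no-compound enzyme wells and no-enzyme blanks. Also added: Boc-VPR-AMC substrate, 15 µM final. Buffer or medium: pH 7.5 Tris (50 mM) with NaCl 150 mM, Tween 20 0.05%.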
hK5 inh = inhibitors of human kallikrein 5 | 210,000 tested, 0.59% active | AID 873 | inhibition, % at 5 µM | recombinant hK5, fluorogenic AMC substrate cleavage;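 active means inhibition of 40% or more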
A number is an active result; - = inactive; . = not tested or not shown. Hits are enriched below; roughly 1.4% of the tested compounds scored in any of these assays.

SMILES	Calpain2 inh	FXIIa inh	FXIa inh	Furin inh	Thrombin inh	hK5 inh
Cc1ccc(OCC(=O)NNC(=O)C(C)Sc2ncnc3sc(C)c(C)c23)cc1 (centres undefined)	91.0	-	-	-	-	-
CSc1c(CC(=O)NCCO)n(C)c2ccccc12	-	-	-	-	-	51
O=C(CSc1nc2ccccc2s1)NC1CCCC1	-	42.1	-	-	-	-
COc1ccc(-c2nnc(Sc3nc4ccccc4o3)c3ccccc23)cc1	-	-	-	-	-	-
O=C(NCc1ccccn1)C12CC3CC(CC(C3)C1)C2	-	-	-	-	-	-
CCCNC(=O)C1CCN(S(=O)(=O)c2ccc(-c3nn[nH]n3)cc2)CC1	-	-	-	-	-	-
Cc1c(NC(=O)CSc2nc3ccccc3s2)c(=O)n(-c2ccccc2)n1C	-	44.8	-	-	-	-
Cc1ccc(NC(=O)NCCN2C(=O)C3C4C=CC(C4)C3C2=O)cc1 (centres undefined)	-	-	-	-	-	-
CCOC(=O)c1ccccc1Oc1c(F)c(F)nc(NCCO)c1F	-	-	-	-	42.1	42.0
COc1ccccc1NC(=S)N1CCc2cc(OC)c(OC)cc2C1	-	-	-	-	-	-
CC(=O)c1c(C)[nH]c(C(=O)OCC(=O)N(C)C)c1C	-	-	-	-	-	-
COC(=O)c1nc(NC(=O)C(C)(C)C)n[nH]1	-	-	-	-	55.7	-
O=C(CSC1CC(=O)N(CCc2ccccc2)C1=O)Nc1ccc(Br)cc1 (centres undefined)	-	-	-	-	-	42.4
CC(C)Cc1cc(C(=O)O)c2ccccc2n1	.	.	.	-	.	.
Cc1ccc(C(=O)N/C(=C/c2ccc(-c3cccc([N+](=O)[O-])c3)o2)C(=O)NC(C)(C)C)cc1	-	43	-	-	-	-
Cn1c(N)c(C(=O)COC(=O)C2CCN(S(=O)(=O)c3cccs3)CC2)c(=O)n(C)c1=O	-	-	-	-	-	-
O=C(COc1ccccc1)Nc1ccc(CN2CCCCC2)cc1	-	-	-	-	-	-
COc1ccc(N(CC(=O)Nc2ccc3c(c2)OCCO3)S(=O)(=O)c2c(C)nn(C)c2C)cc1	-	46	-	-	-	-
CN(C)c1ccc(-c2nnn(CC(=O)Nc3ccccc3N3CCOCC3)n2)cc1	-	-	-	-	-	66
O=S(=O)(c1cccc(NC(=S)NCc2ccco2)c1)N1CCOCC1	-	-	-	-	-	-
CCOc1cc(N2CCOCC2)c(OCC)cc1NC(=O)c1ccccc1	-	-	-	-	-	-
CCOC(=O)C1CN(S(=O)(=O)c2ccc(C)cc2)C1	52.9	-	-	-	-	-
Cc1ccc(CN2CN(S(=O)(=O)c3cccs3)c3nc4ccccc4nc32)cc1	-	-	-	-	-	-
Cc1n[nH]c(=O)nc1N1CCc2ccccc2C1	-	-	-	-	-	-
Cc1ccc(C(=O)CSc2nnc(COc3ccc(C#N)cc3)n2-c2ccccc2)cc1	-	-	-	-	-	-
SMILES	Calpain2 inh	FXIIa inh	FXIa inh	Furin inh	Thrombin inh	hK5 inh
Cc1nc(N2CCN(Cc3ccccc3)CC2)nc2c1C(=O)CC(C)C2 (centres undefined)	68	-	-	-	-	-
COc1cccc(-n2c(SCC(=O)Nc3ccc4c(c3)CCC4)nc3ccccc3c2=O)c1	-	-	-	-	54	45
Cc1ccc2nc(-c3ccc(S(=O)(=O)N4CCCCC4)cc3)cn2c1	-	-	-	-	-	-
O=C(NCN1CCc2ccccc2C1)c1cnccn1	-	-	-	-	-	-
O=C1c2ccc(Br)cc2C(=O)N1c1ccc(Cc2ccncc2)cc1	88	-	-	-	-	-
CCOc1ccc(N(C(C)=O)c2nc(C)cc(C)c2C#N)cc1	-	-	-	-	-	51.5
Cc1ccc(S(=O)(=O)c2nc(S(C)(=O)=O)sc2NCc2ccc3c(c2)OCO3)cc1	-	-	-	-	-	-
O=C(Cn1c(=O)n(-c2ccccc2)c(=O)n1CC(=O)N1CCCCC1)N1CCCCC1	50	-	-	-	-	-
O=C(Cc1cn(Cc2cccc(Cl)c2)c2ccccc12)N1CCCC1	52	-	-	-	-	-

Compound activity (PubChem)
